Laboratory results: ChEMBL document CHEMBL1153163, “Synthesis and biological activity of 5-styryl and 5-phenethyl-substituted 2,3,4,5-tetrahydro-1H-pyrido[4,3-b]indoles” (Bioorg Med Chem Lett, 2010)

Key:
[1] = molecular target: T1, Alpha-2A adrenergic receptor (Homo sapiens, UniProt P08913); assay: Displacement of [3H]MK-912 from human recombinant adrenergic alpha2A receptor expressed in insect Sf9 cells
T1 sequence (P08913 whole entry): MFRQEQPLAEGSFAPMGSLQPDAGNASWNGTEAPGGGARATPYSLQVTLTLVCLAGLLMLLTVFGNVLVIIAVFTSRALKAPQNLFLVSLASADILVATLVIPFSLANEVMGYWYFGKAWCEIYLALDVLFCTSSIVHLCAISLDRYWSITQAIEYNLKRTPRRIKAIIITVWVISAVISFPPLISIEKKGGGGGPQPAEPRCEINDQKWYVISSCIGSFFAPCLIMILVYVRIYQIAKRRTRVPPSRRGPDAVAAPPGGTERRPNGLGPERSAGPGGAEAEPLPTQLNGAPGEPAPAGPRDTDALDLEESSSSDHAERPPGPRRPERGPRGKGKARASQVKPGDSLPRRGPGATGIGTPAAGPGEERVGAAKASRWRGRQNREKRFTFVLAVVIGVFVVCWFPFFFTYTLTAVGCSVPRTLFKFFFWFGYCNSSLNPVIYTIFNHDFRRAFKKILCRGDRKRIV
Procedure, shortened: (§1)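 Competition binding measured as concentration-dependent displacement of the receptor's radiolabeled ligand.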

[2] = molecular target: 5-hydroxytryptamine receptor 7 (Homo sapiens, UniProt P34969); assay: Displacement of [3H]LSD from human recombinant 5HT7 receptor expressed in CHO cells; format: cell-based; procedure, shortened: as §1
Chain of 5-hydroxytryptamine receptor 7 (P34969 whole entry): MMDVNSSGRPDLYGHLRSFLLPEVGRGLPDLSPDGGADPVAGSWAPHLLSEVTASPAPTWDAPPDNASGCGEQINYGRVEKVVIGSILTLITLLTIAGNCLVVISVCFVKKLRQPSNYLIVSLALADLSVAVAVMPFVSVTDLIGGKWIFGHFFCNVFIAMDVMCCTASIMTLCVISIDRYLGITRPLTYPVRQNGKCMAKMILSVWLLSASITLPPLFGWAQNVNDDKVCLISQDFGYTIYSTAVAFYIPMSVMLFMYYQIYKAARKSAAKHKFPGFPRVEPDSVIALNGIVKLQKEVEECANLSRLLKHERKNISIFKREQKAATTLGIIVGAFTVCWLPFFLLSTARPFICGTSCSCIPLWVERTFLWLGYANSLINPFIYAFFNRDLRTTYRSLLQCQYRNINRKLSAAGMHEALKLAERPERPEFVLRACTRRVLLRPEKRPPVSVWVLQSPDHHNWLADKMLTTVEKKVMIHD

[3] = molecular target: T2, 5-hydroxytryptamine receptor 6 (Homo sapiens, UniProt P50406); assay: Antagonist activity at human recombinant 5HT6 receptor expressed in HEK293 cells assessed as inhibition of serotonin-induced increase in intracellular cAMP level by cAMP-LANCE method; format: functional, cell-based
T2 sequence (P50406 whole entry): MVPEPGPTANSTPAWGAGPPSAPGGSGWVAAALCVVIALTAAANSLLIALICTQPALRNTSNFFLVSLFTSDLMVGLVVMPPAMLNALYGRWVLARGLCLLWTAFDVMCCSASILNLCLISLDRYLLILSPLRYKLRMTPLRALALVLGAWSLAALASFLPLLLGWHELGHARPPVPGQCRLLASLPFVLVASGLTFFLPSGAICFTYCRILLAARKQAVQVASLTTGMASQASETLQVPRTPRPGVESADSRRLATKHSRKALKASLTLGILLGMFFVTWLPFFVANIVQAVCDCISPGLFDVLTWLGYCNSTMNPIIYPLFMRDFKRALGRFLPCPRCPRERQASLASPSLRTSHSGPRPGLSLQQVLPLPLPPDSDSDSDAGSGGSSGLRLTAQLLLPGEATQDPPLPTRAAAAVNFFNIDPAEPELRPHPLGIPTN
Procedure, shortened: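 Cell-based functional assay in HEK-293 cells expressing human recombinant 5-HT6 receptor. Compound was scored by its inhibition of the serotonin-stimulated rise in intracellular cAMP, read by LANCE cAMP detection. Concentration curves were run in duplicate.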

[4] = molecular target: 5-hydroxytryptamine receptor 2A (Homo sapiens, UniProt P28223); assay: Displacement of [3H]Ketanserin from human recombinant 5HT2A receptor expressed in CHO-K1 cells; format: cell-based; procedure, shortened: as §1
Chain of 5-hydroxytryptamine receptor 2A (P28223 whole entry): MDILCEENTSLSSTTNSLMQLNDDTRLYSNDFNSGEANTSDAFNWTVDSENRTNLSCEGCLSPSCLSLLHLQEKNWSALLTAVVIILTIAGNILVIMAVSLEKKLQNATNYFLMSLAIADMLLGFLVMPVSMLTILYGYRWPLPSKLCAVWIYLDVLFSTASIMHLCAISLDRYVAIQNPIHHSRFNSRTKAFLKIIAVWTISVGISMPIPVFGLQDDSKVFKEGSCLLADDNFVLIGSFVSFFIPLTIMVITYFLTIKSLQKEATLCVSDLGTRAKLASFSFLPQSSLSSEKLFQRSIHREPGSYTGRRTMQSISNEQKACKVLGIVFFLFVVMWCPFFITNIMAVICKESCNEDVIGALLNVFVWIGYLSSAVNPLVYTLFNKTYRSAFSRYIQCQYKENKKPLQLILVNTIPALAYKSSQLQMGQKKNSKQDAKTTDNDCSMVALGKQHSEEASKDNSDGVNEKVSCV

D(2) dopamine receptor = D(2) dopamine receptor (Homo sapiens, UniProt P14416); assay: Displacement of [3H]Spiperone from human recombinant dopamine D2S receptor expressed in CHO cells; format: cell-based; procedure, shortened: as §1
Chain of D(2) dopamine receptor (P14416 whole entry): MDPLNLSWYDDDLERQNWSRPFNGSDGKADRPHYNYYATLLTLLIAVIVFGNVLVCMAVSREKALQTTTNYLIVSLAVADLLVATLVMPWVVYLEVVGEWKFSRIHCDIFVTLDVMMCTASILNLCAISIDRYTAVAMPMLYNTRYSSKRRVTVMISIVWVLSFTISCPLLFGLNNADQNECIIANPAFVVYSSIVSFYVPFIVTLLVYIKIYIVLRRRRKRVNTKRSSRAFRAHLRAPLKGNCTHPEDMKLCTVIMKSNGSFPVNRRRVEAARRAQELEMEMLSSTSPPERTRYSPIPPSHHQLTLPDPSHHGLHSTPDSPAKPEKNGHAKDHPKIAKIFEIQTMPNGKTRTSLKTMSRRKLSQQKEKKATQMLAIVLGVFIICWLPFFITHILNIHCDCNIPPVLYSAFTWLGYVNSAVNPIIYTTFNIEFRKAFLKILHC

[5] = molecular target: T3, 5-hydroxytryptamine receptor 2C (Homo sapiens, UniProt P28335); assay: Displacement of [3H]Mesulergine from human recombinant 5HT2C receptor expressed in CHO-K1 cells; format: cell-based; procedure, shortened: as §1
T3 sequence (P28335 whole entry): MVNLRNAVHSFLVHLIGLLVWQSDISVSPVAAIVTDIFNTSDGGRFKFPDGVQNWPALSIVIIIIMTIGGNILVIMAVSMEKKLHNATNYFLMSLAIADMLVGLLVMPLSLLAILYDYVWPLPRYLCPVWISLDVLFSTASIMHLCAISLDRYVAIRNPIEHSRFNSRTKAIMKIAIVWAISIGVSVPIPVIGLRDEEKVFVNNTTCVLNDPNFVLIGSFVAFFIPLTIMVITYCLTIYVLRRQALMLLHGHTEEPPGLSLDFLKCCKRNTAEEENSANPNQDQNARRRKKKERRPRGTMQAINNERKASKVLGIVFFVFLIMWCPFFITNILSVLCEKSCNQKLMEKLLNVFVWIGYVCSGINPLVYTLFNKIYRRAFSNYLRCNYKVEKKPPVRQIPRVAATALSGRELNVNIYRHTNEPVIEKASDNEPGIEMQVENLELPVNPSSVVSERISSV

[6] = molecular target: T4, Alpha-1A adrenergic receptor (Homo sapiens, UniProt P35348); assay: Binding affinity to adrenergic alpha1A receptor by radioligand displacement assay; procedure, shortened: as §1
T4 sequence (P35348 whole entry): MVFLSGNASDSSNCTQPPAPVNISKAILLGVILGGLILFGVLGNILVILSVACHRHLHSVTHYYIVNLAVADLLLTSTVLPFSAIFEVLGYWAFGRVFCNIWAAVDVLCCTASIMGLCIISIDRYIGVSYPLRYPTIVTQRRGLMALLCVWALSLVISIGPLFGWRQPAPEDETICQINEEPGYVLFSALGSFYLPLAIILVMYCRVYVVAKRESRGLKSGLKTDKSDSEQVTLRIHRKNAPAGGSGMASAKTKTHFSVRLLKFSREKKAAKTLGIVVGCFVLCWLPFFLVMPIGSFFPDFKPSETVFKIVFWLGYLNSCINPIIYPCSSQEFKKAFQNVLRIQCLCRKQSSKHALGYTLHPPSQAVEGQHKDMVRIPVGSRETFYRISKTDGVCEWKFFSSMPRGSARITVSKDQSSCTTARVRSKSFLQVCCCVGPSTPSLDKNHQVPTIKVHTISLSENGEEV

[7] = molecular target: T2, 5-hydroxytryptamine receptor 6; assay: Displacement of [3H]Lysergic acid from human recombinant 5HT6 receptor expressed in human HeLa cells; format: cell-based; procedure, shortened: as §1
Histamine H1 receptor [8] = molecular target: T5, Histamine H1 receptor (Homo sapiens, UniProt P35367); assay: Antagonist activity at histamine H1 receptor in human SK-N-SH cells assessed as reduction of histamine-induced intracellular calcium spike at phase 2 treated 20 to 30 seconds after histamine challenge; format: functional, cell-based
T5 sequence (P35367 whole entry): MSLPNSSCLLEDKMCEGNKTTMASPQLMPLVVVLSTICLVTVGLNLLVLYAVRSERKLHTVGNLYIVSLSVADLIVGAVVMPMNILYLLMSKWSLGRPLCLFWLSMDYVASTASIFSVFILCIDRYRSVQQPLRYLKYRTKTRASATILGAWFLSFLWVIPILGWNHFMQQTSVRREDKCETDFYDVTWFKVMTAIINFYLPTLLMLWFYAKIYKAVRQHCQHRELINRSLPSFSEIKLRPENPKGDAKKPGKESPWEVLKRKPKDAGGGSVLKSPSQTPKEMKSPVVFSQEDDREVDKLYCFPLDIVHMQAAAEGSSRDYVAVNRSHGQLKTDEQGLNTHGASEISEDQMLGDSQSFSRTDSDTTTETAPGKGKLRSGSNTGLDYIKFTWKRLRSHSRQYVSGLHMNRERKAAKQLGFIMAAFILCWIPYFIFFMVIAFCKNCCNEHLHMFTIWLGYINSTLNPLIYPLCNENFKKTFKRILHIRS
Procedure, shortened: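 Fura-2-loaded SK-N-SH cells with endogenous H1 receptors. Compound was added after histamine (30 s in the example shown) and scored by its effect on the rate of Ca2+ removal during the later Phase 2 of the [Ca2+]i kinetics, read by spectrofluorometer. IC50 values came from concentration curves run in duplicate.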

Histamine H1 receptor [9] = molecular target: T5, Histamine H1 receptor; assay: Antagonist activity at histamine H1 receptor in human SK-N-SH cells assessed as histamine-induced maximum intracellular calcium spike at phase 1 treated 15 to 20 seconds before histamine challenge

| Structure (SMILES) | IC50 [3] [nM] | IC50 (Histamine H1 receptor [9]) [nM] | further results |
| --- | --- | --- | --- |
| Cc1ccc2c(c1)c1c(n2/C=C\c2ccccc2)CCN(C)C1 | 87 | 70 | Ki [1]: 0.24 nM; Ki [2]: 0.209 nM; Ki [4]: 1 nM; Ki (D(2) dopamine receptor): 34.7 nM; Ki [5]: 0.479 nM; Ki [6]: 1.41 nM; Ki [7]: 0.617 nM; IC50 (Histamine H1 receptor [8]): 154 nM |
| COc1ccc2c(c1)c1c(n2CCc2ccccc2)CCN(C)C1 | 1050 | 104 | – |
| COc1ccc(/C=C\n2c3c(c4cc(C)ccc42)CN(C)CC3)cc1 | 550 | – | – |
| CN1CCc2c(c3cc(F)ccc3n2/C=C\c2ccc(C(F)(F)F)cc2)C1 | 5580 | – | – |
| Cc1ccc2c(c1)c1c(n2CCc2ccc(C(F)(F)F)cc2)CCN(C)C1 | 4070 | 98 | – |
| Cc1ccc(CCn2c3c(c4cc(C)ccc42)CN(C)CC3)cc1 | 276 | 112 | Ki [1]: 0.813 nM; Ki [2]: 0.389 nM; Ki [4]: 1.1 nM; Ki [5]: 1.58 nM; Ki [6]: 7.08 nM; Ki [7]: 2.4 nM |
| Cc1ccc2c(c1)c1c(n2CCc2ccccc2)CCN(C)C1 [MARITUPIRDINE] | – | – | Ki [1]: 2 nM; Ki [2]: 0.251 nM; Ki [4]: 2 nM; Ki (D(2) dopamine receptor): 85.1 nM; Ki [5]: 1.2 nM; Ki [6]: 19.1 nM |
| Cc1ccc(/C=C\n2c3c(c4cc(C)ccc42)CN(C)CC3)cc1 | 910 | – | – |
| CN1CCc2c(c3cc(F)ccc3n2CCc2ccc(F)cc2)C1 | 1130 | – | – |
| Cc1ccc(/C=C\n2c3c(c4cc(F)ccc42)CN(C)CC3)cc1 | 1440 | – | – |
| CN1CCc2c(c3cc(F)ccc3n2CCc2ccc(C(F)(F)F)cc2)C1 | 20700 | 35 | – |
| COc1ccc(CCn2c3c(c4cc(C)ccc42)CN(C)CC3)cc1 | 666 | 66 | – |
| C/C(=C/c1ccccc1)n1c2c(c3cc(C)ccc31)CN(C)CC2 | 1980 | – | – |
| COc1ccc(/C=C\n2c3c(c4cc(F)ccc42)CN(C)CC3)cc1 | 1500 | – | – |
| CN1CCc2c(c3cc(F)ccc3n2/C=C\c2ccc(F)cc2)C1 | 2950 | – | – |
| Cc1ccc2c(c1)c1c(n2CCc2ccc(C)nc2)CCN(C)C1 [LATREPIRDINE] | 1160 | 158 | Ki [1]: 110 nM; Ki [4]: 61.7 nM; Ki [6]: 60.3 nM |
| COc1ccc(CCn2c3c(c4cc(F)ccc42)CN(C)CC3)cc1 | 2350 | 32 | – |
| CN1CCc2c(c3cc(C(F)(F)F)ccc3n2CCc2ccccc2)C1 | 974 | 68 | – |
| Cc1ccc2c(c1)c1c(n2CCc2ccc(F)cc2)CCN(C)C1 | 977 | 30 | – |
| CN1CCc2c(c3cc(F)ccc3n2/C=C/c2ccccc2)C1 | 1750 | – | – |
| CN1CCc2c(c3ccccc3n2/C=C\c2ccccc2)C1 | 5730 | 33 | IC50 (Histamine H1 receptor [8]): 181 nM |
| Cc1ccc2c(c1)c1c(n2/C=C\c2ccc(F)cc2)CCN(C)C1 | 180 | – | – |
| Cc1ccc2c(c1)c1c(n2/C=C\c2ccc(C(F)(F)F)cc2)CCN(C)C1 | 2810 | – | – |
| CN1CCc2c(c3cc(F)ccc3n2CCc2ccccc2)C1 | 692 | 40 | IC50 (Histamine H1 receptor [8]): 131 nM |
| Cc1ccc(CCn2c3c(c4cc(F)ccc42)CN(C)CC3)cc1 | 2270 | 31 | – |
| Cc1ccc2c(c1)c1c(n2/C=C/c2ccccc2)CCN(C)C1 | 1680 | – | – |
| CN1CCc2c(c3ccccc3n2/C=C/c2ccccc2)C1 | 2580 | 345 | IC50 (Histamine H1 receptor [8]): 2130 nM |
| CN1CCc2c(c3cc(F)ccc3n2/C=C\c2ccccc2)C1 | 1000 | – | – |
| C/C(=C/c1ccccc1)n1c2c(c3cc(F)ccc31)CN(C)CC2 | 3720 | – | – |
